The list is not random: actives were taken first. Their share in the collection is about 1.6%.
FLuc inh counter: firefly luciferase enzyme inhibitors, primary screen, artefact control for luciferase-based inhibitor screens, biochemical, luminescence, ATPLite. Luciferin 4-monooxygenase (Photinus pyralis), P08659. inhibition, % at 10 µM. 1.5% of 200,000 active. 10 min. AID 1006, 2008;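 active = inhibition above about 50% when tested at 10 µM, limit read from the data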
Target sequence (P08659 whole entry, looked up): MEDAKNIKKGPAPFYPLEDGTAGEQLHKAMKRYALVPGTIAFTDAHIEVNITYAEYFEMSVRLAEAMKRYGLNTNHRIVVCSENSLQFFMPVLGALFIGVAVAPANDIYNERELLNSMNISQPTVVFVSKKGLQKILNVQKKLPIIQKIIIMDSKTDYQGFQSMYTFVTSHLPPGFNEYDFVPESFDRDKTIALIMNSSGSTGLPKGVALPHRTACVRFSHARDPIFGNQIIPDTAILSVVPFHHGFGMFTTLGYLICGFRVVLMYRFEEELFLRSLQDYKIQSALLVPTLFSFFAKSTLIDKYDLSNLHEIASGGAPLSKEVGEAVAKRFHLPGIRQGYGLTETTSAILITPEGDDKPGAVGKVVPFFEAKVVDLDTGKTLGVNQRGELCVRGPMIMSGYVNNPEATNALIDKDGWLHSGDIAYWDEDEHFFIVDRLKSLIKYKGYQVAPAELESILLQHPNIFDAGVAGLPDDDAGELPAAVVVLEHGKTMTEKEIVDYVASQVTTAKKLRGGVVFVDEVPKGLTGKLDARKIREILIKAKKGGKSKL
FLuc stim CS: FLuc activators, initial screening, artefact control for FLuc-dependent activation tests, biochemical, ATPlite luminescence. Luciferin 4-monooxygenase (Photinus pyralis), P08659. ATPlite luciferase biochemical, 10 min; 0 = ATP-free wells, 1 = DMSO control. activation factor at 10 µM. 200,000 tested, under 10 active;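 active = luciferase activation factor, scaled between plate controls, of at least 2 with compound at 10 µM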
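Material: Luciferase/luciferin reagent mix | Doses: Test compounds dosed from 2 mM stocks in 100% DMSO | Timing: 10 min incubation after luciferase reagent addition, room temperature | Measured by: Luminescence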
PPC-1+TRAIL kill: compounds killing PPC-1 cancer cells with TRAIL present, primary screen, TRAIL potentiator project, ATPLite luminescence, uHTS; PPC-1 cells + TRAIL, ATPLite viability luminescence; cell killing (% activity), % at 4 µM or 5 µM; 0.41% of 220,000 active; AID 1443, 2008;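 active = cell killing above 50% in the first pass at 4 µM, then a duplicate retest at 5 µM averaging 50% or more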;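 note: plate controls were cells with TRAIL plus DMSO for no effect and medium-only wells lacking cells for full effect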
C8 TRAIL sens: viability loss with TRAIL in NB7+C8 cells, primary screen, TRAIL sensitizer project, cell-based, ATPlite luminescence. inhibition (viability loss, TRAIL sensitization), % at 10 µM. 1% of 360,000 active;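 active = compounds causing at least 50% loss of cell viability in the single-dose screen, relative to plate controls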
* hit, by the source's call; · = not tested or not shown.

SMILES	FLuc inh counter	FLuc stim CS	PPC-1+TRAIL kill	C8 TRAIL sens
c1csc(C2=NNC(=NC3CCCCC3)SC2)c1	74.5*	0.3	24.4	15.4
CC(=O)NC(C)(c1ccccc1)c1nc(-c2cncnc2)cs1 (centres undefined)	·	·	·	8.3
O=C(NC(=S)Nc1nc2ccc(F)cc2s1)c1ccco1	86.4*	0.1	39.9	86.3*
OCC1OC(n2cnc3c(NCc4ccccc4O)ncnc32)C(O)C1O (centres undefined)	·	·	·	75.7*
O=C(Oc1ccc2ccccc2c1)c1ccco1	9.5	0.9	12.5	-1.5
COC(=O)c1ccc(OC(C)C(=O)c2ccc(C)cc2)cc1 (centres undefined)	-1.8	1	15.2	-4.5
Cc1ccc(-c2nc3ccccc3[nH]2)s1	60.7*	0.4	47.1	55.9*
Cc1ccc(N2CS(=O)(=O)/C(=C/N(C)C)C2=O)cc1	56.6*	0.4	46.7	24.8
O=C(C1CCN(S(=O)(=O)c2ccc(F)cc2)CC1)N1CCCC(C(F)(F)F)C1 (centres undefined)	·	·	·	10.6
O=c1c2[nH]c3ccccc3c2ncn1C1CCCCC1	31.7	0.7	16.4	69.4*
CN(C)/C=C/C(=O)c1cnc(-c2ccc(Cl)cc2)s1	53.4*	0.5	7.2	29.1
COc1ccc(N/C=C\C(=O)c2ccc3c(c2)OCO3)cc1OC	59.7*	0.4	35.1	28.8
CC(C)CNC(=S)N1CCC(C(=O)c2ccc3c(c2)OCCO3)CC1	-5.9	1.1	-4.0	-3.0
CCSc1nnc(NC(=O)c2ccc3c(c2)OCO3)s1	11.6	0.9	12.5	14.3
CS(=O)(=O)c1sc(C#N)c2c1C(=O)CC(c1ccccc1)C2 (centres undefined)	·	·	4.1	73.5*
Cc1ccnc(NC(=O)c2ccc(Br)s2)c1	·	·	·	55.2*
COc1ccc2c(Cl)c(C(=O)NN3CCN(C)CC3)sc2c1	2.6	1	24.2	2.0
CC=Cc1cc(OC)c2c(c1)C(C)C(c1ccc(O)c(OC)c1)O2 (centres undefined)	·	·	·	-0.5
O=C1CCCN1CCCNc1nc(NCc2cccs2)nc2ccsc12	·	·	·	-3.9
O=C(Nc1ccc2nc(-c3ccco3)[nH]c2c1)c1ccco1	80.2*	0.2	39.0	46.5
O=C(Nc1ccc(-c2nc3ccccc3[nH]2)cc1)c1ccco1	57.7*	0.4	33.4	40.4
COC(=O)C1=C(C)N(Cc2ccc(OC)cc2)C(=O)C1	-6.4	1.1	10.9	-8.9
O=C1C(=C(I)I)c2ccccc2-c2ccccc21	·	·	·	93.7*
COn1c(SCc2cccc(Cl)c2)nc2ccccc2c1=O	-6.4	1.1	10.8	55.8*
CCOC(=O)N1CCC(Nc2c(-c3ccc(C)c(C)c3)c(=O)c2=O)CC1	-8.5	1.1	-1.6	58.0*
SMILES	FLuc inh counter	FLuc stim CS	PPC-1+TRAIL kill	C8 TRAIL sens
Cc1ccc(C(=O)/C=C\Nc2ccc(C)c(C)c2)cc1	28.6	0.7	30.7	31.3
O=C(N/N=C/c1ccc(O)c(O)c1)N/N=C/c1ccc(O)c(O)c1	·	·	·	54.7*
O=C(CSC(=S)N1CCCCC1)c1ccccc1	76.4*	0.2	34.3	54.0*
O=c1[nH]c2ccccc2nc1/C=C/c1ccc(Cl)cc1	69.6*	0.3	38.0	73.1*
Cc1ccc(C(=O)O/N=C/c2ccc3c(c2)OCO3)cc1	58.8*	0.4	3.3	-6.8
Cc1ccc(NC(=O)Cc2ccc3c(c2)OCCO3)cc1S(=O)(=O)N1CCCCC1	·	·	-10.6	9.4
O=C1CCCN1CC(O)CS(=O)(=O)Cc1ccccc1Cl (centres undefined)	·	·	·	-6.0
COc1ccc(NC(=O)Cc2ccsc2)cc1S(=O)(=O)N1CCOCC1	·	·	·	-16.9
COc1ccc(NC(=O)Nc2nc3ccccc3s2)cc1	·	·	-7.5	8.9
Cc1ccc(OCCSCc2nnc(NC(=O)Nc3cccc(Cl)c3)s2)cc1	-8.1	1.1	32.1	52.5*
Cc1[nH]n(-c2ccccc2)c(=O)c1/C=N/NC(=O)c1ccc(O)cc1O	·	·	·	41.7
O=C(Nc1ccc(Cl)c(C(=O)N2CCOCC2)c1)c1ccccc1	·	·	·	-6.3
CCN1CCN(Cc2ccc(NC(=O)c3ccc(C)c(NC(=O)c4ccc5n[nH]nc5c4)c3)cc2C(F)(F)F)CC1	·	·	-2.5	-9.6
C=CCn1c(/N=C/c2ccc3c(c2)OCO3)nc2ccccc21	71.6*	0.3	15.2	-1.8
CCOc1ccc2nc(NC(=O)COC)sc2c1	30.6	0.7	26.5	8.3
C=C1[C@H]2O[C@H]2[C@@H](OC(C)=O)[C@@]2(C)[C@@H](OC(C)=O)C[C@@H](OC(C)=O)[C@@](C)(O)[C@@H]2[C@@H](OC(C)=O)[C@@]2(O)[C@@H](C)C(=O)O[C@H]2[C@H]1Cl	·	·	·	0.5
COc1ccc2[nH]c3c(NCCC4=CCCCC4)ncnc3c2c1	-0.1	1	·	54.1*
O=c1c2c(nc3cc(-c4ccc(Cl)cc4)[nH]n13)CCS2	59.8*	0.4	41.0	50.8*
Cc1ccc(S(=O)(=O)Cc2cc(F)c([N+](=O)[O-])cc2[N+](=O)[O-])cc1	·	·	·	64.8*
Cc1ccc(C(=O)/C=C/Nc2ccccn2)cc1	·	·	·	81.7*
CC12C(=O)N(c3nccs3)C(=O)C1(C)C1CCC2O1 (centres undefined)	·	·	·	-6.6
CC(C)(C)NS(=O)(=O)c1ccc(OCC(=O)NCC2CCCO2)cc1 (centres undefined)	·	·	·	-14.4
Cc1cc(/C=C2/C(=N)N3C(=NC2=O)SN=C3S(C)(=O)=O)c(C)n1-c1ccc(F)cc1	69.5*	0.3	9.2	38.1
O=C(Nc1cccnc1)c1cc(-c2ccc(F)cc2)on1	53.9*	0.5	-0.2	-1.5
CNC(=O)COC(=O)c1ccc(-c2nc3ccccc3s2)s1	80.8*	0.2	66.3*	11.3
SMILES	FLuc inh counter	FLuc stim CS	PPC-1+TRAIL kill	C8 TRAIL sens
CCCC(=O)N(Cc1cc(=O)[nH]c2ccccc12)c1ccc(C)cc1C	·	·	·	-15.7
Cc1ccc(N/N=C(\C#N)C(=N)N2CCCCCC2)cc1	51.2*	0.5	41.8	31.2
Cc1ccc(-n2[nH]c(C)c(C=Nc3ccc4[nH]c(=O)[nH]c4c3)c2=O)cc1C	4.0	1	40.0	51.3*
CCC/C=N/NC(=O)c1cc(-c2ccccc2)nc2ccccc12	4.0	1	8.5	-0.5
Cc1ccccc1-c1nc2sc3c(c2c(=O)n1N)CCCC3	6.1	0.9	-1.8	53.8*
Cc1cc(C)nc(NC(=O)c2ccc3c(c2)OCO3)c1	55.8*	0.4	17.8	·
Cc1ccc(C(=O)OCC(=O)Nc2ccc(C)c(S(=O)(=O)N3CCCCC3)c2)c(O)c1	·	·	·	-11.4
O=C(Nc1nnc(/N=C/c2ccco2)s1)c1ccc(F)cc1	39.0	0.6	-1.2	49.7*
C/C(=N\N1CCN(c2ccccc2)CC1)c1ccc(O)cc1	·	·	·	-7.2
CC(C)c1ccc(Nc2ncccc2C(=O)O)cc1	67.4*	0.3	38.2	21.2

Bioassay records deposited in PubChem by Sanford-Burnham Center for Chemical Genomics.
